Test results published in paper PMC10868414 (Pharmaceutical Biology, 2024).

Key:
[1] = SDS at 1.0% w/w mixed in diet; ref Elder [1983]; cited from earlier work
[2] = Elimination of andrographolide in urine and feces; assay type: in vivo, beagle dogs
Summary of the method: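 Male beagles (2.0–2.5 y, 10–15 kg; n = 4/group), fasted 10 h with water, caged singly; oral capsules equivalent to 3 mg/kg andrographolide, single dose and daily for 7 days. Urine centrifuged; feces mixed 50:50 w/v with methanol. Samples hydrolysed with β-glucuronidase solution (1,000 U/mL, pH 6.8, 37 °C, 30 min), methanol-precipitated with digoxin internal standard, LC-MS/MS (triple quadrupole); mean ± SD.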

[3] = Lipinski's Rule of Five criterion; ref Lipinski et al. [2001]; cited from earlier work
[4] = poor water solubility and high permeability; ref Lee et al. [2019]; cited from earlier work

| Compound | Abnormalities in long-term study [1] | dose excreted ([2]; beagle, dog, urine, po, 3 mg/kg) [%] | Feces excretion of andrographolide ([2]; of the administered dose, after oral administration of A. paniculata formulations) | logP value [3] | Biopharmaceutics Classification System (BCS) category [4] |
| --- | --- | --- | --- | --- | --- |
| CCCCCCCCCCCCOS(=O)(=O)[O-].[Na+] [SDS, Sodium dodecyl sulfate] | did not result in any abnormalities | – | – | – | – |
| C=C1CC[C@@H]2[C@](C)(CO)[C@H](O)CC[C@@]2(C)[C@@H]1C/C=C1/C(=O)OC[C@H]1O [andrographolide, Andrographolide] | – | 0.1 to 1 | less than 0.4% | lower than 5 | BCS class II |
